# This is a sample that favours compounds with a hit; in the whole collection about 1.6% have one here.
# HNF4A DNA FP = change in binding of human HNF4 alpha to DNA | actives 0.3% (n = 360,000) | activity change, % at 10 µM | P41235 | HNF4a-FITC DNA binding, fluorescence polarization, 1 h; in the data active = activity change above about 30%, passing the limit was not always enough
# TPT1 inhibitor = blocks Candida albicans tRNA 2'-phosphotransferase; inhibition, % at 5 µM; actives 0.81% (n = 300,000); recombinant caTPT1, FP RNA substrate dephosphorylation;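 active = inhibition above the mean of all tested compounds plus 3 SD, set per screening campaign, cut at about 24% in these data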
# CSN deneddyl inh = CSN deneddylation inhibition. Q92905. Purified CSN, SCF-Nedd8-OG deneddylation, fluorescence polarization. inhibition, % at 12.5 µM. actives 0.38% (n = 360,000);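 active = pattern-corrected inhibition above about 35%, with an unprinted fluorescence ratio check between 0.5 and 1.5, limit read from the data, passing the limit was not always enough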
# Target sequence (Q92905 whole entry, looked up, one chain of several): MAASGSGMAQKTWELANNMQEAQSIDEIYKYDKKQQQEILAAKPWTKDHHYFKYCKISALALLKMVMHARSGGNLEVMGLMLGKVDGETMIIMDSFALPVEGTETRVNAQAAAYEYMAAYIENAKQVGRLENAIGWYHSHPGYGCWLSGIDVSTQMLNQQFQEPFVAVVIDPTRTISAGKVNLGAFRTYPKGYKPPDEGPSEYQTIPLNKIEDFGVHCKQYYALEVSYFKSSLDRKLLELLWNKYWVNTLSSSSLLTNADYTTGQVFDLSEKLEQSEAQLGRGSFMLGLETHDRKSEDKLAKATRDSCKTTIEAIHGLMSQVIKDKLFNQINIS
#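 Schedule: reaction 90 min, room temperature / Assay system: HEK293T-derived human Csn5 enzyme / Input: Csn5 at 0.24 nM final / Measure: inhibition of Csn5 cleavage, % / Control set: substrate-only high control, full reaction low control / Technique: fluorescence polarization of the substrate / Buffer or medium: Tris/NaCl/DTT buffer, pH 7.5 / Reagent: SCFSkp2-Nedd8OG substrate at 10 nM final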
# PKA-R2B act = activates the human PKA-R2B holoenzyme complex; actives 0.079% (n = 340,000); activation, % at 11.4 µM; PKA-R2B holoenzyme dissociation, Cy5-IP20 fluorescence polarization; R2B truncated from residue 108, S112A mutant; 0% DMSO only, 100% 113 µM cGMP;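 active = activation above a cutoff set at the mean over all compounds plus 3 SD, cut at about 18% in these data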;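 also: higher means more holoenzyme dissociation and a rise in polarization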
# PKA-R1A activ = PKA-R1A complex activation. PKA-R1A dissociation, Cy5-IP20 fluorescence polarization; scaled: DMSO 0%, 113 µM cGMP 100%. activation, % at 11.4 µM. actives 0.083% (n = 340,000). AID 504707;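 active = percent activation above the mean of all tested compounds plus 3 SD, cut at about 19% in these data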;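 also: higher means more PKAc released from R1A so a rise in polarization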
# Rpn11 block = inhibitors of human proteasome Rpn11 | O00487 | human 26S proteasome, Ub4-pepOG fluorescence polarization; 20S core pre-blocked with epoxomicin | calls only at 20 µM | actives 0.59% (n = 360,000) | AID 588493;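 active = inhibition at 20 µM, scaled to each plate's controls, above about 33%, limit read from the data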
# caTPT1 confirm = confirmation of Candida albicans TPT1 inhibitors; shares compounds with TPT1 inhibitor; recombinant caTPT1, fluorescence polarization, RNase T1 coupled; inhibition, % at 5 µM; actives 74% (n = 2,400); AID 2149;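 active = inhibition above the primary screen limit, the mean inhibition of all tested compounds plus 3 SD, cut at about 25% in these data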
# RNase T1 inh = blocks Aspergillus oryzae RNase T1, a TPT1 counter-screen | shares compounds with TPT1 inhibitor | RNase T1 cleavage, fluorescence polarization, 1536-well | inhibition, % at 5 µM | actives 83% (n = 2,400);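 active = inhibition above the solvent-only control well mean plus 3 SD, limit set per screening run, cut at about 23% in these data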;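 also: inhibitors block cleavage so intact labeled substrate keeps polarization high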
# Target sequence (P00651 whole entry, looked up): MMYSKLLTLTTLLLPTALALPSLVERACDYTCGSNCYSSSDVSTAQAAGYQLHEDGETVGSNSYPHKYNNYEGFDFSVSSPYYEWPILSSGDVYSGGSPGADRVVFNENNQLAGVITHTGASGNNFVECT
# Numbers stand for hits; 0 = inactive; - = not tested or not shown; + = active, no number.
SMILES,HNF4A DNA FP,TPT1 inhibitor,CSN deneddyl inh,PKA-R2B act,PKA-R1A activ,Rpn11 block,caTPT1 confirm,RNase T1 inh
O=C(CSc1ncnc2c1cnn2-c1ccccc1)NC1CCCC1,0,0,0,0,0,0,-,-
CCn1c(N)nc2c1c(=O)n(C)c(=O)n2C,0,0,0,0,0,0,-,-
O=C(NCCOc1ccccc1)C(c1ccccc1)c1ccccc1,0,0,0,0,0,0,-,-
COc1ccc(-c2ccc(-c3noc(-c4ccccc4C)n3)c(OC)n2)cc1,0,0,0,0,0,0,-,-
Cc1ccc(-c2ccc(C3C(C#N)=C(N)Oc4n[nH]c(C)c43)o2)cc1 (stereo unspecified),0,35.1,0,0,0,0,0,0
O=C1c2cccnc2C(Nc2ccccc2Br)N1Cc1ccco1 (stereo unspecified),0,0,0,0,0,0,-,-
CN1C(=O)C(N=Nc2ccccc2C(=O)O)N(C)C1=S (stereo unspecified),0,40.9,0,0,0,0,40.6,60.8
Cc1nn(-c2cc(N(S(C)(=O)=O)S(C)(=O)=O)c(Cl)cc2Cl)c(=O)n1C,0,0,0,0,0,0,-,-
CN(C)S(=O)(=O)c1cccc(C(=O)Nc2ccc3c(c2)CCC3)c1,0,0,0,0,0,0,-,-
CC(C)c1ccc(NC(=O)c2cc(S(=O)(=O)NCC3COc4ccccc4O3)ccc2F)cc1 (stereo unspecified),0,0,0,0,0,0,-,-
COc1ccc(NC(=O)CSc2ccc3c4c(cccc24)C(=O)c2ccccc2-3)cc1,0,26,0,0,0,0,28,41
CCOc1ccc(NC(=O)NC(=O)N(C(C)C)S(C)(=O)=O)cc1,0,0,0,0,0,0,-,-
CCN1C(=O)c2ccc(C(=O)O)cc2C1=O,0,0,0,0,0,0,-,-
COc1cc(/C=C(\C#N)c2nc3c(s2)CCCC3)ccc1O,-,145.6,-,-,-,-,168.2,152.4
Cc1ccc(-c2cc3nc(C)cc(C)n3n2)cc1,0,0,0,0,0,0,-,-
CC1CC(=O)Nc2ccccc2N1S(=O)(=O)c1ccc(Cl)cc1 (stereo unspecified),0,73.6,0,0,0,0,0,0
S=C(NCCN1CCOCC1)N/N=C/c1c2ccccc2cc2ccccc12,0,38,0,0,0,-,46,58
O=C1CCC(=O)N1c1ccc(-c2nc3ccccc3s2)cc1,0,51.5,0,0,0,0,0,0
COc1ccc(C2=NNC(=O)CC2)cc1,0,0,0,0,0,0,-,-
CC(OC(=O)c1cccs1)C(=O)NCc1cccs1 (stereo unspecified),0,0,0,0,0,0,-,-
CC[C@@H](C)[C@H](NC(=O)CNC(=O)Cc1c(C)c2c(cc(C)c3c(C)coc32)oc1=O)C(=O)O,0,51,0,0,0,0,0,0
O=c1cc(C(F)(F)F)nc(-n2[nH]c3c(c2=O)CCCC3)[nH]1,0,33.3,0,0,0,0,0,28.2
CN(C)CCCN(C(=O)c1ccc(Br)s1)c1nc2cc3c(cc2s1)OCCO3,0,30.9,0,0,0,0,28.3,30.5
O=Nc1c(O)ccc2cc(S(=O)(=O)O)ccc12,0,-,0,0,0,0,-,-
CC(=O)[C@@H]1[C@@H]2C(=O)N(C3CCCCC3)C(=O)[C@@H]2C2c3ccccc3C=CN21 (stereo partly specified),-,0,-,-,-,-,-,-
SMILES,HNF4A DNA FP,TPT1 inhibitor,CSN deneddyl inh,PKA-R2B act,PKA-R1A activ,Rpn11 block,caTPT1 confirm,RNase T1 inh
CCOc1ccc(N/C=C/C(=O)c2ccc(OC)c(OC)c2)cc1,0,0,0,0,0,0,-,-
Cc1c(-c2ccc(O)cc2)nc2nc(-c3ccccc3)c(-c3ccccc3)nn12,-,27,-,-,-,-,49,67
Cc1cc(C)n(Cc2ccc(C(=O)N/N=C/c3ccc(-c4ccc([N+](=O)[O-])cc4)o3)o2)n1,0,76.0,0,0,0,-,64.8,24.8
O=C(CCN1CCC(c2cccs2)=N1)c1cccs1,0,27.6,0,-,-,0,0,0
CCOc1ccc2nc(NC(=O)Cn3c(C)csc3=O)sc2c1,0,-,0,0,0,0,-,-
Cc1ccc2c(c1)nnn2C1CCN(CC(=O)NNC(=O)c2ccco2)CC1,0,0,0,0,0,0,-,-
CC(C)(C)NC(=S)N/N=C\c1ccc(-c2ccc([N+](=O)[O-])cc2)o1,64.4,91.8,0,-,-,-,98.0,102.6
COc1ccc(/C=N/Nc2ccc([N+](=O)[O-])cc2S(=O)(=O)N2CCN(C)CC2)cc1,0,71,0,0,0,-,105,118
CC(C)C(=O)Nc1ccc2c(c1)nc(CCN1CCN(c3ccccn3)CC1)n2C,0,-,0,0,0,0,-,-
Cc1ccc(N=Nc2[nH]c3ccccc3c2O)cc1,0,24.3,0,0,0,0,0,0
O=[N+]([O-])C(/C=C(\Cl)[N+](=O)[O-])=C(N1CCCCC1)N1CCCCC1,0,35,0,0,0,0,42,58
CN(C)c1ccc(/C=C2\C(=N)N3C(=NC2=O)Sc2cc(S(C)(=O)=O)ccc23)cc1,-,122.0,-,-,-,-,87.9,86.0
CCc1cc(=O)oc2cc(C)c(CN3CCCCC3)c(O)c12,0,0,0,0,0,0,-,-
CCc1ccccc1NC(=S)NCCSc1ccc(Cl)cc1,0,+,0,0,0,0,0,0
O=C1C(=Cc2ccc(Br)o2)C(=O)c2ccccc21,0,26.4,0,0,0,-,26.1,28.4
Cc1ccc(S(=O)(=O)N2c3ccccc3CC2C)cc1 (stereo unspecified),0,0,0,-,-,0,-,-
COc1ccc(CCNC(=O)C(C)SCc2ccccc2)cc1 (stereo unspecified),0,0,0,0,0,0,-,-
C=CCN1/C(=C2/SC(=S)N(C)C2=O)Sc2ccccc21,-,34.8,-,-,-,-,59.2,73.0
O=C(NCCN1CCOCC1)c1cccc2c1C(=O)c1ccc(N3CCCC3)cc1S2(=O)=O,0,-,0,0,0,-,-,-

# High-throughput results deposited in PubChem by several laboratories.
